The source made the active and inactive calls. No cut-off for these calls is given here.
How the values were obtained:
KB = test: Antiproliferative activity against human KB cells incubated for 48 hrs by SRB assay; type: functional
In short: (§1)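 KB parental and resistant sublines kept in RPMI 1640 with 5% FBS at 37 °C, 5% CO2. Cells plated, left overnight, then given graded compound concentrations for 48 h. A time-zero plate was fixed with 10% TCA at dosing. Cells were stained with 0.4% SRB in 1% acetic acid, unbound dye washed off, bound dye dissolved in 10 mM Tris base, and absorbance read at 515 nm.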

KB7D = test: Induction of apoptosis in human KB7D cells assessed as increase in activated gammaH2AX expression at 5 uM measured after 24 hrs by Western blot analysis; type: functional, cell-based
In short: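 Resistant KB cells attached overnight, then drug-treated at the stated concentrations and times (24 h or 48 h). Lysates were immunoblotted for cleaved PARP, caspase-3, -8 and -9, and γH2AX, with anti-mouse or anti-rabbit IgG secondaries.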

[1] = Antiproliferative activity against human KB7D cells incubated for 48 hrs by SRB assay; type: functional; in short: as §1
[2] = Antiproliferative activity against human KB-VIN cells incubated for 48 hrs by SRB assay; type: functional; conditions: KBVIN; in short: as §1

GI50 (KB)	Compound	other results
462 nM	COc1cccc(S(=O)(=O)Nc2ccccc2CCc2ccc(C(=O)Nc3ccccc3N)cc2)c1	–
888 nM	COc1ccc(S(=O)(=O)Nc2ccccc2CCc2ccc(C(=O)Nc3ccccc3N)cc2)cc1OC	–
137 nM	COc1ccc(S(=O)(=O)Nc2ccccc2CCc2ccc(C(=O)Nc3ccccc3)cc2)cc1	–
> 10000 nM	COc1ccc(S(=O)(=O)Nc2ccc(CCc3ccc(C(=O)Nc4ccccc4N)cc3)cc2)cc1	–
442 nM	COc1ccc(S(=O)(=O)Nc2ccccc2-c2ccc(C(=O)Nc3ccccc3N)cc2)cc1	–
> 10000 nM	COc1ccc(S(=O)(=O)Nc2ccccc2CCc2ccc(C(=O)NO)cc2)cc1	–
697 nM	COc1ccc(S(=O)(=O)Nc2ccccc2CCc2ccc(C(=O)Nc3cccc(N)c3)cc2)cc1	–
456 nM	Nc1ccccc1NC(=O)c1ccc(CCc2ccccc2NS(=O)(=O)c2ccccc2)cc1	–
6630 nM	Nc1ccccc1NC(=O)c1ccc(CNC(=O)OCc2cccnc2)cc1 [ENTINOSTAT]	Activity (KB7D): Active; GI50 [1]: 5680 nM; GI50 [2]: 7710 nM
790 nM	N#Cc1ccc(S(=O)(=O)Nc2ccccc2CCc2ccc(C(=O)Nc3ccccc3N)cc2)cc1	–
4410 nM	COc1ccc(S(=O)(=O)Nc2ccccc2CCc2ccccc2)cc1	–
472 nM	COc1ccc(S(=O)(=O)Nc2ccccc2CCc2ccc(C(=O)Nc3ccccc3O)cc2)cc1	–
286 nM	COc1ccc(S(=O)(=O)Nc2ccccc2CCc2ccc(C(=O)Nc3ccc(N)cc3)cc2)cc1	–

Reference: ChEMBL document CHEMBL4680226, “Design, synthesis, and evaluation of N-phenyl-4-(2-phenylsulfonamido)-benzamides as microtubule-targeting agents in drug-resistant cancer cells, displaying HDAC inhibitory response” (Eur J Med Chem, 2020)
